# Screening data (PubChem BioAssay)
# Only some compounds are listed: those with a hit (about 2.3% of all), similar ones and a draw of the others.
# TRPC4 potent: positive allosteric modulators of TRPC4, primary screen, cell-based, mouse TRPC4beta, HEK293 mu-opioid, Fluo-4 calcium; Short transient receptor potential channel 4 (Mus musculus), Q9QUQ5; DAMGO EC20, Fluo-4 Ca2+ flux; stronger effect = higher value; B-score at 10 µM; 310,000 tested, 0.42% active;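 active = B-score of calcium response area above 5 SD of library B-scores, with initial fluorescence ratio within 5 SD of library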;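 note: B-score of integrated fluorescence ratio over time as area under calcium response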
# TRPC6 act: mouse TRPC6 channel activators, primary screen, cell-based, HEK293, membrane potential dye; HEK293-TRPC6 membrane potential dye fluorescence; stronger effect = higher value; B-score at 10 µM; 310,000 tested, 0.13% active;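 active = B-score of the integrated fluorescence ratio above library mean plus 3 SD, and starting fluorescence ratio within library mean plus 5 SD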;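 note: higher score means more depolarization so channel activation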
# TRPC4 agonist: activators of mouse TRPC4 channel, primary screen, Fluo4 calcium, HEK293 TRPC4beta/mu-opioid cells; Short transient receptor potential channel 4 (Mus musculus), Q9QUQ5; Fluo4 calcium fluorescence; stronger effect = higher value; B-score at 10 µM; 310,000 tested, 0.49% active; AID 2237, 2010;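 active = B-score above 5 SD of library B-scores, and initial fluorescence ratio not above library mean plus 5 SD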;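 note: positive B-score marks a calcium rise read as TRPC4 activation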
#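 Assay system: HEK293 cells stably co-expressing mouse TRPC4beta and mu-opioid receptor / Timing: Fluo4 dye loading 45 min at room temperature, 110 s recording / Signal: Fluo4 calcium-sensitive dye fluorescence, kinetic, 1 Hz baseline / Read-out: integrated baseline-normalised fluorescence ratio, converted to per-well B score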
# TRPC6 inhibitor: mouse TRPC6 channel inhibitors, primary screen, cell-based, HEK293, membrane potential dye | B-score at 10 µM | ACh-evoked depolarization; stronger effect = lower value | 310,000 tested, 1.1% active;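 active = B-score under library mean minus 3 SD, initial fluorescence not abnormally high, positive integrated signal ratio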;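 note: B-score derived from integrated fluorescence ratio over the kinetic read; more negative B-score means stronger inhibition of depolarization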
# TRPC4 inh: inhibitors of mouse TRPC4 channel, primary screen, Fluo4 calcium, HEK293 TRPC4beta/mu-opioid cells; Short transient receptor potential channel 4 (Mus musculus), Q9QUQ5; DAMGO-evoked Fluo4 calcium flux; stronger effect = lower value; B-score at 10 µM; 300,000 tested, 0.39% active; AID 2247, 2010;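 active = B-score over 3 SD under the library average, no early fluorescence shift, positive overall ratio signal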
#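 Assay system: Stable TRPC4beta/mu-opioid receptor HEK293 cells | Reagent: DAMGO in two steps, submaximal then maximal | Compound dosing: Single concentration per test compound | Signal: Fluo4 Ca2+ flux fluorescence | Evaluation: Per-well B score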
# An asterisk follows results filed as active; i = inactive.
SMILES,TRPC4 potent,TRPC6 act,TRPC4 agonist,TRPC6 inhibitor,TRPC4 inh
O=C(NCc1ccccc1)c1c(Cl)nc(Cl)c(Cl)c1Cl,i,i,i,i,-6*
Cc1sc2ncnc(NCC(c3ccco3)N3CCCC3)c2c1C (configuration not stated),i,i,163*,i,i
CS(=O)(=O)Nc1cccc(C2=NN(C(=O)c3ccccc3Cl)C(c3ccccc3O)C2)c1 (configuration not stated),i,i,i,i,i
O=C(NCc1ccccc1)c1noc2c1CCCCC2,i,i,i,i,i
CCCN(C(=O)c1ccco1)c1nnc(-c2ccccc2C)s1,i,i,i,i,i
CC(C)(C)C(=O)CN1C(=O)NC(C)(Cc2ccc3c(c2)OCO3)C1=O (configuration not stated),i,i,i,i,i
C#CCOCCOCCOCCNc1nc(N2CCN(C(=O)C([C@@H](C)CC)n3cc(C(N)COC(=O)C(F)(F)F)nn3)CC2)nc(N2CCN(C(=O)[C@H](Cc3cc4ccccc4[nH]3)n3cc(C(N)CO)nn3)CC2)n1 (some centres not stated),i,i,57*,i,-6*
O=C(Nc1ccc(Cl)c([N+](=O)[O-])c1)c1cnccn1,21*,i,i,i,i
COc1ccc(CCNCC(O)COc2ccc(OC)cc2C(C)(C)C)cc1 (configuration not stated),16*,i,i,i,i
O=C(c1cccc(C(=O)N2CCN(c3ccccc3)CC2)c1)N1CCN(c2ccccc2)CC1,i,i,i,i,-7*
COc1nc(-c2ccccc2Cl)ccc1C#N,i,i,i,i,-6*
CC1(C)CC2CC(C)(CN2CC(O)COc2ccccc2)C1 (configuration not stated),i,i,i,i,-9*
CC1CCC(C(=O)c2c(O)c3ccccc3oc2=O)CC1 (configuration not stated),i,i,44*,i,i
CCN1CCN(Cc2nc3c(c(=O)[nH]c(=O)n3C)n2Cc2ccccc2Cl)CC1,28*,i,i,i,i
C=CCNC(=S)NNC(=O)c1ccc(OCCC)cc1,i,i,i,i,i
CCC1=NN(C(=O)c2ccc(Cl)cc2)C(O)(c2ccccc2)C1 (configuration not stated),i,i,i,i,i
CCCCCCCCCC(=O)N[C@H](CN1CCOCC1)[C@H](O)c1ccccc1,i,i,i,i,i
CC1(C)C2CCC1(CS(=O)(=O)NCc1ccc(S(N)(=O)=O)cc1)C(=O)C2 (configuration not stated),i,i,i,i,i
COC(=O)c1ccc(NC(=O)c2cc[n+](Cc3ccccc3)cc2)cc1,i,i,i,i,i
CCN(C(=O)c1ccco1)C1C2CC3CC(C2)CC1C3 (configuration not stated),i,i,i,i,i
Cc1c(Br)c([N+](=O)[O-])nn1CC(=O)N1CCc2ccccc2C1,i,i,i,i,i
C=CCN1C(=O)/C(=C/C=C2/N(CC)c3ccc(S(=O)(=O)N(C)C)cc3N2CC)SC1=S,10*,i,64*,i,i
Nc1nc(Sc2c([N+](=O)[O-])cc(C(F)(F)F)cc2[N+](=O)[O-])n[nH]1,i,i,i,i,i
CC1CC(C)CN(CCCNC(=O)c2csc3c2CCCC3)C1 (configuration not stated),i,i,82*,i,i
CN(C)C(=O)CSc1nc2ccc(C(=O)c3ccccc3)cc2[nH]1,i,i,i,i,i
SMILES,TRPC4 potent,TRPC6 act,TRPC4 agonist,TRPC6 inhibitor,TRPC4 inh
Cc1nn(-c2nc3ccccc3n2Cc2ccccc2)c2c1C(=O)CC(C)(C)C2,i,i,i,i,-6*
c1coc(CN=C2NC(=NCc3ccco3)c3ccccc32)c1,i,i,i,i,-7*
O=C(Nc1cccc(NC(=O)c2cccc(Cl)c2)c1)c1cccnc1,i,i,i,i,i
CCSc1nsc(NC(=O)Nc2ccccc2F)n1,i,i,i,i,i
Cc1ccc(NC(=O)C2CCN(S(=O)(=O)c3ccc4c(c3)NC(=O)C(C)S4)CC2)cc1Cl (configuration not stated),i,i,i,i,i
Oc1ccc(-c2csc(-c3cccnc3)n2)cc1O,i,i,i,i,i
Cc1ccc(-c2nc(CS(=O)CC(=O)NCCCN3CC(C)CC(C)C3)c(C)o2)cc1 (configuration not stated),i,i,62*,i,i
CC1CCN(CCOCCOc2ccccc2-c2ccccc2)CC1,i,i,i,i,-6*
COc1ccc(NC(=O)C(=O)NCCC2CCCCN2S(=O)(=O)c2ccc(F)cc2)cc1 (configuration not stated),i,i,i,i,i
Cc1ccc(C(=O)OCCN(C)Cc2ccccc2)cc1,i,i,i,i,i
Cc1cc(C)n(CCC(=O)N2CCN(S(=O)(=O)c3ccccc3)CC2)n1,i,i,i,i,i
CN(C)CCN(C(=O)c1ccc2c(c1)CCCC2)c1nc2cc3c(cc2s1)OCCO3,i,i,i,i,i
CCC(C)[C@H](Nc1nc(-c2ccccc2)nc2c1oc1ccccc12)C(=O)O (some centres not stated),i,i,i,i,-6*
O=C(NNC(=O)c1sc2ccccc2c1Cl)Nc1ccc(Cl)cc1,i,i,i,i,i
O=[N+]([O-])c1ccccc1CN1CCN(S(=O)(=O)c2ccccc2)CC1,17*,i,i,i,i
Cc1ccccc1OCC(=O)NNC(=S)NC(=O)c1ccco1,i,i,88*,i,i
COc1cc2c(c(OC)c1OC)-c1c(cc3c(c1OC)OCO3)[C@@H](OC(C)=O)[C@H](C)[C@H](C)C2,i,i,i,i,i
O=C(O)c1ccc(COc2c(F)c(F)c(F)c(F)c2F)o1,i,i,i,i,i
O=C(/C=C/c1ccc(Cl)cc1Cl)N(Cc1ccccc1)C1CCS(=O)(=O)C1 (configuration not stated),i,i,i,i,i
C=CCN1C(=O)c2ccc(C(=O)N3CCN(S(=O)(=O)c4cccc(F)c4)CC3)cc2C1=O,i,i,i,i,i
CN(CCc1ccccn1)C(=O)Nc1ccc(F)cc1,i,i,63*,i,i
C=CCNC(=S)N1CCN(C2CCCCC2)CC1,32*,i,i,i,i
